Assay results from ChEMBL document CHEMBL1124846, “Synthesis, antiproliferative, and antiviral activity of certain 4-substituted and 4,5-disubstituted 7-[(1,3-dihydroxy-2-propoxy)methyl]pyrrolo[2,3-d]pyrimidines” (J Med Chem, 1990).

Columns and labels:
[1] = Inhibition of herpes simplex virus (HSV-2) in human foreskin fibroblasts cell lines was determined by plaque assay; settings: Fibroblast
Homo sapiens = species on record: Homo sapiens; experiment: Inhibition of human cytomegalo virus (HCMV) in human foreskin fibroblasts cell lines was determined by plaque assay; assay type: functional, organism-based; settings: Fibroblast
Procedure, shortened: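 HCMV Towne strain (plaque-purified P0) plaque reduction in HFF monolayers in MEM(E) with 10% FBS. Inoculum held about 50 PFU, with compound dissolved in the overlay medium. IC50 came from linear regression of percent inhibition against log concentration, with ganciclovir or acyclovir positive controls in every set; two to five experiments.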

Mus musculus [2] = experiment: Compound was evaluated for percent mortality of mice inoculated with murine cytomegalovirus at a concentration of 50 mg/kg; drug toxicity control; assay type: functional
Procedure, shortened: (§1)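 Three-week-old female Swiss Webster mice infected ip with 2×10^5 PFU MCMV Smith strain; groups of 15 given drug ip twice daily for 5 days, starting 6, 24 or 48 h after inoculation. Toxicity controls received drug without virus. Mortality followed daily for 21 days; final mortality compared with placebo by Fisher Exact Test.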

[3] = Compound was evaluated for cytotoxic activity against HFF cells; assay type: functional, cell-based; settings: Homo sapiens
Procedure, shortened: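 Visual cytotoxicity in uninfected areas of plaque-reduction cultures. HFF cells grown in MEM(E) + 10% FBS for HCMV (Towne) assays; BSC-1 cells for HSV-1 (S-148) assays. Drug in overlay medium. Cytopathology scored 0 to 4+ at 35- and 60-fold magnification on the staining day.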

Mus musculus [4] = experiment: Compound was evaluated for percent mortality of mice inoculated with murine cytomegalovirus at a concentration of 50 mg/kg at 6 h; assay type: ADME, organism-based; design: dose 50 mg/kg; settings: in vivo
Procedure, shortened: as §1

Mus musculus [5] = experiment: Compound was evaluated for 15 mice treated ip twice daily for 5 days at a dose of 16.7 mg/kg followed (MCMV) virus inoculation; assay type: functional; settings: route intraperitoneal
Mus musculus [6] = experiment: Compound was evaluated for mean day of death at 50 mg/kg at 24 h; assay type: functional
Procedure, shortened: (§2)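 Three-week-old female Swiss Webster mice inoculated ip with 2×10^5 PFU MCMV Smith strain. Groups of 15 dosed ip twice daily for 5 days, starting 6, 24 or 48 h post-inoculation. Held 21 days with daily mortality checks. Final mortality and mean day of death (dying animals) computed. Mortality versus placebo by Fisher Exact Test, MDD by Mann–Whitney U-rank test.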

Mus musculus [7] = experiment: Compound was evaluated for 15 mice treated ip twice daily for 5 days at a dose of 16.7 mg/kg at 24 hr followed (MCMV) virus inoculation; assay type: functional; settings: route intraperitoneal
Procedure, shortened: as §2

Mus musculus [8] = experiment: Compound was evaluated for 15 mice treated ip twice daily for 5 days at a dose of 1.9 mg/kg followed (MCMV) virus inoculation; assay type: functional; settings: route intraperitoneal
Mus musculus [9] = experiment: Compound was evaluated for mean day of death at 1.9 mg/kg at 48 h; assay type: functional
Procedure, shortened: as §2

Human alphaherpesvirus 1 = experiment: Inhibition of herpes simplex virus (HSV-1) in plaque reduction assay; assay type: functional, organism-based
Procedure, shortened: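 HSV-1 S-148 strain plaque reduction in BSC-1 monkey kidney monolayers, with about 100 PFU inoculum and compound dissolved in the overlay medium. IC50 came from linear regression of percent inhibition against log concentration, with a positive control in each set.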

Mus musculus [10] = experiment: Compound was evaluated for mean day of death at 1.9 mg/kg at 24 h; assay type: functional
Procedure, shortened: as §2

Mus musculus [11] = experiment: Compound was evaluated for percent mortality of mice inoculated with murine cytomegalovirus at a concentration of 1.9 mg/kg at 24 h; assay type: organism-based; design: dose 1.9 mg/kg; settings: in vivo
Procedure, shortened: as §2

L1210 = experiment: In vitro inhibition of L1210 cell growth to half of the control rate; assay type: functional, cell-based; settings: Mus musculus
Procedure, shortened: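 Murine L1210 leukemia cells in static suspension culture in Fischer's medium with compound for 4 days. Growth rate is the ratio of control to treated population doubling time; where the rate changed, the final rate was used. IC50 is the concentration giving 50% of control growth rate; single-concentration value at 100 μM.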

Mus musculus [12] = experiment: Compound was evaluated for mean day of death at 16.7 mg/kg at 48 h; assay type: functional
Procedure, shortened: as §2

Mus musculus [13] = experiment: Compound was evaluated for mean day of death at 5.6 mg/kg at 24 h; assay type: functional
Procedure, shortened: as §2

Mus musculus [14] = experiment: Compound was evaluated for mean day of death at 1.9 mg/kg at 6 h; assay type: functional
Procedure, shortened: as §2

Mus musculus [15] = experiment: Compound was evaluated for mean day of death at 50 mg/kg at 48 h; assay type: functional
Procedure, shortened: as §2

Mus musculus [16] = experiment: Compound was evaluated for 15 mice treated ip twice daily for 5 days at a dose of 16.7 mg/kg at 6 hr followed (MCMV) virus inoculation; assay type: functional; settings: route intraperitoneal
Procedure, shortened: as §2

Mus musculus [17] = experiment: Compound was evaluated for 15 mice treated ip twice daily for 5 days at a dose of 5.6 mg/kg at 48 hr followed (MCMV) virus inoculation; assay type: functional; settings: route intraperitoneal
Procedure, shortened: as §2

[18] = Cytotoxicity of AD169 strain of HCMV in human foreskin fibroblasts cells; assay type: functional, cell-based; settings: Fibroblast
Mus musculus [19] = experiment: Compound was evaluated for 15 mice treated ip twice daily for 5 days at a dose of 50 mg/kg at 48 hr followed (MCMV) virus inoculation; assay type: functional; settings: route intraperitoneal
Procedure, shortened: as §2

[20] = Cytotoxicity of human simplex virus type 1 in monkey kidney cells; assay type: functional, cell-based; settings: Cercopithecidae
Procedure, shortened: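 Visual cytotoxicity was scored in uninfected cells of the same host monolayers used for the plaque assays, on a 0 to 4+ scale at 35- and 60-fold magnification, at the time plaques were counted.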

Mus musculus [21] = experiment: Compound was evaluated for 15 mice treated ip twice daily for 5 days at a dose of 5.6 mg/kg followed (MCMV) virus inoculation; assay type: functional; settings: route intraperitoneal
Mus musculus [22] = experiment: Compound was evaluated for mean day of death at 16.7 mg/kg; drug toxicity control; assay type: functional
Procedure, shortened: (§3)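 Drug toxicity control: uninfected three-week-old female Swiss Webster mice, groups of 15, dosed ip twice daily for 5 days. Held 21 days with daily mortality checks. Final mortality and mean day of death for animals that died were calculated.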

Mus musculus [23] = experiment: Compound was evaluated for mean day of death at 50 mg/kg at 6 h; assay type: functional
Procedure, shortened: as §2

[24] = Inhibition of herpes simplex virus type 1(HSV-1) in human foreskin fibroblasts cell lines was determined by plaque assay; assay type: functional, cell-based; settings: Fibroblast
Procedure, shortened: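 Plaque reduction used MCMV Smith in primary mouse embryo fibroblasts, HCMV AD169 in low-passage HFF, and HSV-1 E-377 and HSV-2 MS in MEF, rabbit kidney or HFF. IC50 was determined against untreated controls; two or more experiments.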

Mus musculus [25] = experiment: Compound was evaluated for percent mortality of mice inoculated with murine cytomegalovirus at a concentration of 16.7 mg/kg at 24 h; assay type: organism-based; design: dose 16.7 mg/kg; settings: in vivo
Procedure, shortened: as §2

Mus musculus [26] = experiment: Compound was evaluated for percent mortality of mice inoculated with murine cytomegalovirus at a concentration of 1.9 mg/kg at 6 h; assay type: organism-based; design: dose 1.9 mg/kg; settings: in vivo
Procedure, shortened: as §2

Mus musculus [27] = experiment: Compound was evaluated for percent mortality of mice inoculated with murine cytomegalovirus at a concentration of 16.7 mg/kg at 6 h; assay type: organism-based; design: dose 16.7 mg/kg; settings: in vivo
Procedure, shortened: as §2

[28] = Compound was evaluated for percent mortality of mice inoculated with murine cytomegalovirus at a concentration of 16.7 mg/kg; drug toxicity control; assay type: organism-based; design: dose 16.7 mg/kg; settings: mouse, in vivo
Procedure, shortened: as §3

Mus musculus [29] = experiment: Compound was evaluated for mean day of death at 16.7 mg/kg at 24 h; assay type: functional
Procedure, shortened: as §2

Mus musculus [30] = experiment: Compound was evaluated for percent mortality of mice inoculated with murine cytomegalovirus at a concentration of 50 mg/kg at 24 h; assay type: ADME, organism-based; design: dose 50 mg/kg; settings: in vivo
Procedure, shortened: as §1

For Nc1ncnc2c1c(Br)cn2COC(CO)CO, the IC50 [1] was 300 nM, the IC50 (Homo sapiens) was 1600 nM and the mortality at 50 mg/kg (Mus musculus [2]) was 0%. It also gave an IC50 [3] greater than 100000 nM, a Mortality (Mus musculus [4]) of 60% and an Activity (Mus musculus [5]) of 1. It also gave an MDD (Mus musculus [6]) of 8.8, an Activity (Mus musculus [7]) of 12 and an Activity (Mus musculus [8]) of 0. The MDD (Mus musculus [9]) was 4.8, the IC50 (Human alphaherpesvirus 1) was 2000 nM and the MDD (Mus musculus [10]) was 4.8. It also gave a Mortality (Mus musculus [11]) of 60%, an IC50 (L1210) of 710 nM and an MDD (Mus musculus [12]) of 8.4. The MDD (Mus musculus [13]) was 6.3, the MDD (Mus musculus [14]) was 6.2 and the MDD (Mus musculus [15]) was 7.5. It also gave an Activity (Mus musculus [16]) of 9, an Activity (Mus musculus [17]) of 6 and an IC50 [18] greater than 158000 nM. The Activity (Mus musculus [19]) was 13, the IC50 [20] was greater than 100000 nM and the Activity (Mus musculus [21]) was 0. It also gave an MDD (Mus musculus [22]) of 5, an MDD (Mus musculus [23]) of 10.8 and an IC50 [24] of 200 nM. The Mortality (Mus musculus [25]) was 80%, the Mortality (Mus musculus [26]) was 33% and the Mortality (Mus musculus [27]) was 60%. It also gave a Mortality [28] of 7%, an MDD (Mus musculus [29]) of 7.1 and a Mortality (Mus musculus [30]) of 93%.
